Measurements as given in ChEMBL document CHEMBL1140339, “Spiro and dispiro-1,2,4-trioxolanes as antimalarial peroxides: charting a workable structure-activity relationship using simple prototypes” (J Med Chem, 2005).
Values after ≈ are worked out from the molar mass of the structure shown. Blank lines part the entries; values can stand above or below the molecule they belong to.

Experiments:
[1] = Plasma clearance after intravenous administration of 20 mg/kg; conditions: rat
[2] = Plasma half life period after intravenous administration ( 20 mg/kg ); conditions: rat
[3] = Volume distribution after intravenous administration of 20 mg/kg; conditions: rat, in vivo
Mus musculus [4] = assay: Effective dose required to reduce the parasitemia in mice when compound administered with SSV after 3 day postinfection; assay type: functional
Mus musculus [5] = assay: Antimalarial activity (100 mg/kg, subcutaneously) given 1 day post infection of mice (Mus musculus) with Plasmodium berghei is its ability to reduce parasitemia on day 3 post infection; assay type: functional
Method in brief: (§1)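 P. berghei-infected MORO mice, groups of three, treated 1 day postinfection with a single dose (100 or 10 mg/kg, po or sc) dissolved or suspended in 3% ethanol/7% Tween-80. Activity is percent reduction in parasitemia on day 3 postinfection versus untreated controls. Survival time is compared with an untreated control group. Individual measurements generally differed by less than 10%.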

Mus musculus [6] = assay: Survival of mice to 30-day postinfection with Plasmodium berghei upon 100 mg/kg peroral dose was determined; assay type: functional; conditions: route oral
Method in brief: as §1

Mus musculus [7] = assay: Survival of mice to 30-day postinfection with Plasmodium berghei upon 100 mg/kg upon subcutaneous dose was determined; assay type: functional
Method in brief: as §1

Mus musculus [8] = assay: Antimalarial activity (10 mg/kg, peroral) given 1 day post infection of mice (Mus musculus) with Plasmodium berghei is its ability to reduce parasitaemia on day 3 post infection; assay type: functional
Method in brief: as §1

Plasmodium falciparum [9] = assay: In vitro inhibition of chloroquine-sensitive Plasmodium falciparum NF54; assay type: functional, organism-based
Mus musculus [10] = assay: Survival of mice to 30-day postinfection with Plasmodium berghei upon 10 mg/kg upon subcutaneous dose was determined; assay type: functional
Method in brief: as §1

Plasmodium falciparum [11] = assay: In vitro inhibition of chloroquine-resistant Plasmodium falciparum K1; assay type: functional, organism-based
Mus musculus [12] = assay: Survival of mice to 30-day postinfection with Plasmodium berghei upon 10 mg/kg upon peroral dose was determined; assay type: functional; conditions: route oral
Method in brief: as §1

[13] = Plasma half life period after intravenous administration ( 20 mg/kg); conditions: rat, in vivo
Mus musculus [14] = species: Mus musculus; assay: Effective dose required to reduce the parasitemia in mice by suppressive test after 4 day postinfection; assay type: functional
Method in brief: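 Peters 4-day suppressive test in P. berghei-infected mice with multiple daily oral doses. ED50/ED90 are given in (mg/kg)/day.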

Mus musculus [15] = assay: Effective dose required to reduce the parasitemia in mice when compound administered with Tween-80 after 3 day postinfection; assay type: functional
Mus musculus [16] = assay: Antimalarial activity (10 mg/kg, subcutaneously) given 1 day post infection of mice (Mus musculus) with Plasmodium berghei is its ability to reduce parasitemia on day 3 post infection; assay type: functional
Method in brief: as §1

Mus musculus [17] = assay: Antimalarial activity (100 mg/kg, peroral) given 1 day post infection of mice (Mus musculus) with Plasmodium berghei is its ability to reduce parasitaemia on day 3 post infection; assay type: functional
Method in brief: as §1

Plasmodium falciparum [18] = assay: Antiparasitic effect against Plasmodium berghei infected mice (Mus musculus) after 100 mg/kg peroral (SSV) dose after 3 days; assay type: functional; conditions: route oral
[19] = Bioavailability obtained after oral administration of 80 mg/kg; assay type: ADME, organism-based, Mus musculus; conditions: in vivo
Method in brief: (§2)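 Conscious, free-moving rats (n = 3 per group) were jugular- and carotid-cannulated the day before dosing under isoflurane, then fasted overnight. The iv dose was a 5 min jugular infusion in aqueous 0.1 M Captisol (10, 20 or 30 mg/kg). The oral dose was given by gavage as a suspension in 0.5% CMC/0.4% polysorbate 80/0.5% benzyl alcohol/0.9% NaCl (30, 50 or 80 mg/kg). Carotid blood was sampled over 7 h and plasma was obtained by centrifugation.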

[20] = Plasma clearance after intravenous administration of 30 mg/kg; assay type: ADME, organism-based, Mus musculus; design: dose 30 mg/kg, route intravenous
Method in brief: as §2

Mus musculus [21] = assay: Survival of mice to 30-day postinfection with Plasmodium berghei upon 10 mg/kg peroral dose was determined; assay type: functional; conditions: route oral
Method in brief: as §1

Plasmodium falciparum [22] = assay: Anti-parasitic effect against Plasmodium berghei in mice (Mus musculus) after 4 days at 100 mg/kg/day (T/A Tween 80) peroral dose in Peters suppressive assay; assay type: functional, organism-based; design: route oral
[23] = Plasma half life period after intravenous administration ( 30 mg/kg ); assay type: ADME, organism-based, Mus musculus; design: dose 30 mg/kg, route intravenous
Method in brief: as §2

Plasmodium falciparum [24] = assay: Antiparasitic effect against Plasmodium berghei infected mice (Mus musculus) after 100 mg/kg peroral (T/A Tween-80) dose after 3 days; assay type: functional, organism-based; design: dose 100 mg/kg, route oral
Method in brief: as §1

[25] = Volume distribution after intravenous administration of 30 mg/kg; assay type: ADME, organism-based, Mus musculus; design: dose 30 mg/kg, route intravenous; conditions: in vivo
Method in brief: as §2

[26] = Bioavailability obtained after oral administration of 30 mg/kg (n=1); assay type: ADME, organism-based, Mus musculus; conditions: in vivo
Method in brief: as §2

[27] = Plasma clearance after intravenous administration of 10 mg/kg; conditions: rat
[28] = Volume distribution after intravenous administration of 10 mg/kg; conditions: rat, in vivo
[29] = Plasma half life period after intravenous administration ( 10 mg/kg ); conditions: rat

clearance [1]: 72 mL/min/kg | half-life [2]: 0.433 h | Vd ([3]; read-out: Vd): 3 L/kg
SMILES: C[C@H]1[C@@H](O)O[C@@H]2O[C@@]3(C)CC[C@H]4[C@H](C)CC[C@@H]1[C@@]24OO3 [ARTENIMOL]

SMILES: O=C1CCC2(CC1)OOC1(O2)C2CC3CC(C2)CC1C3 (stereo unspecified)
ED50 (Mus musculus [4]): 8.7 (mg/kg)/day | ED90 (Mus musculus [4]): 12 (mg/kg)/day | Reduction (Mus musculus [5]): >99.99% | Survival (Mus musculus [6]): 10.7 days | Survival (Mus musculus [7]): 30 days | Reduction (Mus musculus [8]): 94% | IC50 (Plasmodium falciparum [9]): 0.73 ng/mL (≈ 2.62 nM) | Survival (Mus musculus [10]): 8.6 days | IC50 (Plasmodium falciparum [11]): 0.48 ng/mL (≈ 1.72 nM) | Survival (Mus musculus [12]): 7.1 days | T1/2 [13]: 1.95 h | Vd [3]: 12 L/kg | ED50 (Mus musculus [14]): 1.5 (mg/kg)/day | ED90 (Mus musculus [14]): 6.1 (mg/kg)/day | ED50 (Mus musculus [15]): 3.5 (mg/kg)/day | ED90 (Mus musculus [15]): 7 (mg/kg)/day | Reduction (Mus musculus [16]): 99.7% | Reduction (Mus musculus [17]): >99.99%

SMILES: CC1(C)COC2(CCC3(CC2)OOC2(O3)C3CC4CC(C3)CC2C4)OC1 (stereo unspecified)
EC90 (Plasmodium falciparum [18]): 6.2 (mg/kg)/day | bioavailability [19]: 0.73% | clearance [20]: 83 mL/min/kg | Survival (Mus musculus [10]): 18 days | Survival (Mus musculus [21]): 11.4 days | EC50 (Plasmodium falciparum [22]): 1.8 (mg/kg)/day | half-life [23]: 2.58 h | EC50 (Plasmodium falciparum [24]): 1.5 (mg/kg)/day | Vd [25]: 18 L/kg | Reduction (Mus musculus [16]): >99.99%

SMILES: c1ccc(C2CCC3(CC2)OOC2(O3)C3CC4CC(C3)CC2C4)cc1 (stereo unspecified)
ED90 (Mus musculus [4]): 5.7 (mg/kg)/day | bioavailability [26]: 9.5% | Survival (Mus musculus [10]): 17.1 days | clearance [27]: 33 mL/min/kg | Survival (Mus musculus [21]): 12.6 days | Vd [28]: 5 L/kg | half-life [29]: 1.62 h | ED90 (Mus musculus [14]): 2.6 (mg/kg)/day | ED90 (Mus musculus [15]): 3.2 (mg/kg)/day | Reduction (Mus musculus [16]): 99.92%
